Rows were chosen to be rich in hits. Some 1.5% of all compounds tested hit in one or more screens of this group.
HTR2A ag: mouse Htr2a agonists via beta-arrestin recruitment, primary screen, cell-based, luminescence; 5-hydroxytryptamine receptor 2A (Mus musculus), P35363; CHO-K1 mHTR2A beta-arrestin complementation; percent of 30 µM serotonin response; activation, % at 7.6 µM; 360,000 compounds, 0.66% hits;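 active = activation above a run cutoff, the mean activation of all tested compounds plus 3 SD, cut at about 14% in these data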;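 also: 0% = plate median of compound wells and 100% = 30 µM serotonin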
CXCR6 inh: CXCR6 receptor inhibitors, primary screen, cell-based, beta-arrestin, luminescence, CHO-K1 PathHunter, 1536-well; C-X-C chemokine receptor type 6 (Homo sapiens), O00574; inhibition, % at 20 µM; 360,000 compounds, 0.36% hits; AID 602244, 2012; in the data active = inhibition above about 34%, passing the limit was not always enough;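 also: antagonist mode with CXCL16 agonist at 10 nM final; 0% = 10 nM CXCL16 with DMSO and 100% = unstimulated wells without agonist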
CCR6 antag: CCR6 receptor antagonists, primary screen, cell-based, CHO-K1, luminescence, beta-arrestin, uHTS | inhibition, % at 20 µM | 340,000 compounds, 0.49% hits | CHO-K1 CCR6 PathHunter beta-arrestin, CCL20-stimulated | C-C chemokine receptor type 6 (Homo sapiens), P51684 | AID 493098, 2011;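 active = compounds whose inhibition of the agonist-driven luminescence signal at 20 µM reaches about 50%, limit read from the data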;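 also: cells stimulated with CCL20 at 14 nM final; plate controls were DMSO with CCL20 for no effect and DMSO without agonist for full effect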
APJ ag: agonists of human apelin receptor APJ, primary screen, CHO-K1 cells, PathHunter beta-arrestin, luminescence. P35414. 0% DMSO wells, 100% apelin. activation, % at 20 µM. 330,000 compounds, 0.11% hits. AID 2520, 2010;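 active = activation more than six SD over the plate average, tested at 20 µM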;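 also: 0% = DMSO alone and 100% = apelin-13 at 10 nM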
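system = engineered CHO-K1 APJ arrestin reporter cells | input = 1000 cells per well | timing = overnight seeding, 90 min compound at 25 °C, 1 h detection | measured by = enzyme-fragment complementation luminescence | read-out = beta-arrestin recruitment to APJ as agonist activity, luminescent signal | control set = negative DMSO alone, positive Apelin-13 at 10 nM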
APJ antag: antagonists of human apelin receptor APJ, primary screen, CHO-K1 cells, beta-arrestin complementation, luminescence; P35414; inhibition, % at 20 µM; 330,000 compounds, 0.32% hits; AID 2521, 2010;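 active = inhibition above about 40% at 20 µM, limit read from the data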;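 also: cells challenged with 10 nM apelin-13 agonist together with compound; plate controls were apelin-13 plus DMSO wells for no effect and DMSO wells lacking apelin-13 for full effect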
NTR1 ag: agonists of human NTR1, primary screen, imaging, U2OS cells, beta-arrestin-GFP, high content. AID 493036, 2011. NTR1-U2OS beta-arrestin-GFP spot imaging, agonist mode. 330,000 compounds, 0.17% hits. activation, % at 20 µM;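 active = activation at or above 40% of the spot to cytoplasm intensity ratio, with at least 20 cells analyzed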;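 also: 0% = DMSO without peptide and 100% = 100 nM NTR1 peptide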
MOR ag counter: OPRM1 agonists via beta-arrestin recruitment, confirmation, counter-screen for mouse HTR2A agonist project, cell-based, luminescence, single concentration. activation, % at 9.3 µM. AID 624380, 2012. shares compounds with HTR2A ag. 2,300 compounds, 5.3% hits. U2OS OPRM1 beta-arrestin PathHunter; DMSO 0%, DAMGO 9.3 µM 100%;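 active = mean activation above the mean of DMSO-only wells plus 3 SD, cut at about 0.5% in these data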
Target sequence (P35372 whole entry, looked up): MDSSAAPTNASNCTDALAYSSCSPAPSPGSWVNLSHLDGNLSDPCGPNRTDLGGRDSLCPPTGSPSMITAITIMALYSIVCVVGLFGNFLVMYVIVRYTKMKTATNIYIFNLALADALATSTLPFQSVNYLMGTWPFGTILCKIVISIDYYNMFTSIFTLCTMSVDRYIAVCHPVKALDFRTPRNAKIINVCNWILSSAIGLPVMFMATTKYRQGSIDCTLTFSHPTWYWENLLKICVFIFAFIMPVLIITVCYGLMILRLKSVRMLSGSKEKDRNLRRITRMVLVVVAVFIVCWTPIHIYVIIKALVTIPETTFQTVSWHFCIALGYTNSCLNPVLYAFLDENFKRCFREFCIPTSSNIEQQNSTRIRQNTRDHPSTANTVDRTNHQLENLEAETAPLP
m5-HT2A ag conf: mouse HTR2A agonists, beta-arrestin recruitment, confirmation, cell-based, luminescence, CHO-K1 PathHunter, triplicate. DMSO 0%, 30 µM serotonin 100%. AID 624381, 2012. shares compounds with HTR2A ag. activation, % at 7.6 µM. 2,300 compounds, 19% hits;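 active = mean activation across triplicates above the hit threshold derived in the original primary screen, cut at about 15% in these data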
An asterisk follows results filed as active; · = no result shown.

SMILES	HTR2A ag	CXCR6 inh	CCR6 antag	APJ ag	APJ antag	NTR1 ag	MOR ag counter	m5-HT2A ag conf
CCOCCCNC(=O)C1(O)c2cc(Br)ccc2NC(=O)N1c1ccc(OCC)cc1 (centres undefined)	-5	0	5	0	6	0	·	·
CC(NC(=O)Nc1ccc(Cl)cc1)C1CCCO1 (centres undefined)	0	3	1	-4	-10	-2	·	·
NC(=O)Cn1nc(C(F)(F)F)c2c1CCCC2	40*	-5	-1	-3	-4	0	0	-3
Cn1nc(-c2ccc(Cl)cc2)c2cc(C(=O)N3CCCC3)sc21	22*	-5	-25	4	5	10	0	3
CCc1nn(CC(=O)N2CCC(C)CC2)c(=O)c2cccn12	-3	-1	4	-1	4	0	·	·
Cc1onc(-c2ccccc2)c1C(=O)N(C)CC(=O)Nc1ccc(F)c(F)c1F	-4	-5	17	-5	-5	1	·	·
Cc1cc(C)nc(NS(=O)(=O)c2ccc(NC(=O)Cc3ccccc3F)cc2)n1	2	2	-1	3	21	-1	·	·
Cc1cc(C)c(O)c(-c2n[nH]c3c2C(c2cccc(O)c2)N(Cc2ccco2)C3=O)c1 (centres undefined)	99*	-4	9	-6	-22	9	0	57*
O=C(O)Cn1nc(C(F)(F)F)c2c1CCCCC2	5	-8	-10	4	-8	-2	·	·
COc1ccc(CCC(=O)NCCS(=O)(=O)N2CCN(c3ccccc3OC)CC2)cc1	-1	-5	-13	9	-24	1	·	·
COc1cccc(-c2cc(N3CCN(C(=O)c4ccoc4)CC3)n3nc(-c4cccc(Cl)c4)cc3n2)c1	16*	8	·	·	·	·	-1	-1
Clc1ccccc1CN1CCN(/N=C/C=C/c2ccco2)CC1	-3	4	9	-3	1	2	·	·
CC(C)(C)C1CCC(OCC(O)CN2CCN(c3ccccn3)CC2)CC1 (centres undefined)	18*	6	3	-2	-19	2	0	94*
Cn1c(N)c(C(=O)COC(=O)CNC(=O)c2ccc(Cl)cc2Cl)c(=O)n(C)c1=O	14*	9	6	7	-2	-1	0	-2
Fc1cccc(F)c1/C=N/Nc1ccccn1	14*	0	1	-2	-4	0	-1	-3
Cc1cccc(C)c1NC(=O)c1cc(S(=O)(=O)N2CCc3ccccc32)cn1C	21*	-7	13	-2	-7	1	0	-3
C=CCN1C(=O)c2ccc(C(=O)NCCc3ccc(OC)c(OC)c3)cc2C1=O	7	-3	9	0	-3	1	·	·
CNC[C@H](O)c1cccc(O)c1	17*	-3	14	-5	11	5	0	47*
O=C(CSc1nc2nc3c(cc2c(=O)n1-c1ccccc1)CCCC3)Nc1ccccc1	-2	0	11	-1	10	3	·	·
CCOC(=O)C1=CN(Cc2ccc(OC)cc2)C=C(C(=O)OCC)C1c1cccs1	16*	8	25	-3	-4	2	-1	7
Cc1ccc(N(CC(=O)NC2CCCC2)C(=O)c2c(C)noc2C)cc1C	15*	0	0	-7	-1	1	0	-1
c1ccc(CCNc2ccc3nncn3n2)cc1	16*	5	12	-1	-71	0	0	-6

Compound activity from PubChem.
